Results from ChEMBL document CHEMBL4706704, “Potential of substituted quinazolines to interact with multiple targets in the treatment of cancer” (Bioorg Med Chem, 2021).

Columns and labels:
HeLa [1] = assay: Cytotoxicity against human HeLa cells over expressing WT-beta3 assessed as reduction in cell viability by Sulforhodamine B assay; format: functional, cell-based
In short: (§1)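 SRB proliferation/cytotoxicity assay; parental lines obtained from ATCC. The HeLa WT-βIII line was generated as described in earlier work. IC50 is the average of at least 3 independent experiments, each run with triplicate points.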

[2] = Induction of microtubule depolymerization in rat A10 cells incubated for over night by immunofluorescence method; format: cell-based
In short: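 Rat A-10 cells were exposed overnight, fixed in cold methanol and stained for microtubules by indirect immunofluorescence with a β-tubulin antibody.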

SK-OV-3 [3] = assay: Cytotoxicity against human SK-OV-3 cells assessed as reduction in cell viability by Sulforhodamine B assay; format: functional, cell-based; in short: as §1
HeLa [4] = assay: Cytotoxicity against human HeLa cells assessed as reduction in cell viability by Sulforhodamine B assay; format: functional, cell-based
In short: (§2)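 SRB assay for antiproliferative/cytotoxic effect. HeLa WT-βIII and SK-OV-3-MDR1-6/6 lines were generated as described earlier and run alongside their parental lines.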

[5] = Resistant index, ratio of IC50 for cytotoxicity against human SK-OV-3 cells over expressing MDR1-6/6 cells to IC50 for cytotoxicity against human SK-OV-3 cells; format: functional
[6] = Resistant index, ratio of IC50 for cytotoxicity against human HeLa cells expressing WT-beta3 to IC50 for cytotoxicity against human HeLa cells; format: functional
MDA-MB-435 = assay: Antiproliferative activity against human MDA-MB-435 cells assessed as reduction in cell viability by Sulforhodamine B assay; format: functional, cell-based; in short: as §1
[7] = Ratio of EC50 for induction of microtubule depolymerization in rat A10 cells to IC50 for antiproliferative activity against human MDA-MB-435 cells
SK-OV-3 [8] = assay: Cytotoxicity against human SK-OV-3 cells over expressing MDR1-6/6 assessed as reduction in cell viability by Sulforhodamine B assay; format: functional, cell-based; in short: as §2
A-431 = assay: Cytotoxicity against human A-431 cells assessed as reduction in cell viability by Sulforhodamine B assay; format: functional, cell-based
Bos taurus [9] = species on record: Bos taurus; assay: Displacement of [3H]-colchicine from bovine brain tubulin at 5 uM after 10 mins by DEAE-cellulose filter method relative to control; format: tissue-based
In short: (§3)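 Tubulin 0.1 mg/mL (1.0 μM) incubated at 37 °C with 5.0 μM [3H]colchicine and inhibitor at 1.0 or 5.0 μM.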

[10] = molecular target: T1, Vascular endothelial growth factor receptor 2 (Homo sapiens, UniProt P35968); assay: Inhibition of VEGFR2 in human U251 cells preincubated for 60 mins followed by VEGF stimulation and measured after 10 mins by ELISA; format: cell-based, U-251
Chorioallantoic membrane [11] = assay: Antiangiogenic activity in Leghorn chicken fertilized egg chorioallantoic membrane assessed as reduction in VEGF/bFGF stimulated neovascularization after 40 hrs by microscopic based CAM assay; format: functional, tissue-based; conditions: Gallus gallus
In short: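 VEGF/bFGF applied at saturation to a testing disk on the CAM. Compounds at various doses were added to the same disk 8 h later, then incubated 40 h more. Vessels were counted in 5–7 grids at 7.5X. Values are percent of growth-factor-only. IC50 by non-linear regression, 2–3 experiments, 2–5 replicates each.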

U-251 = assay: Cytotoxicity against human U-251 cells assessed as reduction in cell viability by Sulforhodamine B assay; format: functional, cell-based
[12] = molecular target: T2, Platelet-derived growth factor receptor beta (Homo sapiens, UniProt P09619); assay: Inhibition of PDGFRbeta in human SH-SY5Y cells preincubated for 60 mins followed by PDGF stimulation and measured after 10 mins by ELISA; format: cell-based
Bos taurus [13] = species on record: Bos taurus; assay: Displacement of [3H]-colchicine from bovine brain tubulin at 1 uM after 10 mins by DEAE-cellulose filter method relative to control; format: tissue-based; in short: as §3
[14] = molecular target: T3, Epidermal growth factor receptor (Homo sapiens, UniProt P00533); assay: Inhibition of EGFR in human A431 cells preincubated for 60 mins followed by EGF stimulation and measured after 10 mins by ELISA; format: cell-based, A-431
[15] = molecular target: T2, Platelet-derived growth factor receptor beta; assay: Potency index, ratio of IC50 for sunitinib to IC50 for test compound for inhibition of PDGFRbeta in human SH-SY5Y cells; format: cell-based
[16] = molecular target: T3, Epidermal growth factor receptor; assay: Potency index, ratio of IC50 for sunitinib to IC50 for test compound for inhibition of EGFR in human A431 cell; conditions: A-431
[17] = molecular target: T2, Platelet-derived growth factor receptor beta; assay: Potency index, ratio of IC50 for erlotinib to IC50 for test compound for inhibition of PDGFRbeta in human SH-SY5Y cells; format: cell-based
[18] = molecular target: T1, Vascular endothelial growth factor receptor 2; assay: Potency index, ratio of IC50 for erlotinib to IC50 for test compound for inhibition of VEGFR2 in human U251 cells; format: cell-based; conditions: U-251
[19] = molecular target: T1, Vascular endothelial growth factor receptor 2; assay: Potency index, ratio of IC50 for sunitinib to IC50 for test compound for inhibition of VEGFR2 in human U251 cells; format: cell-based; conditions: U-251
Chorioallantoic membrane [20] = assay: Potency index, ratio IC50 for erlotinib to IC50 for test compound for antiangiogenic activity in Leghorn chicken fertilized egg chorioallantoic membrane; format: functional, tissue-based; conditions: Gallus gallus

T2 sequence (P09619 whole entry): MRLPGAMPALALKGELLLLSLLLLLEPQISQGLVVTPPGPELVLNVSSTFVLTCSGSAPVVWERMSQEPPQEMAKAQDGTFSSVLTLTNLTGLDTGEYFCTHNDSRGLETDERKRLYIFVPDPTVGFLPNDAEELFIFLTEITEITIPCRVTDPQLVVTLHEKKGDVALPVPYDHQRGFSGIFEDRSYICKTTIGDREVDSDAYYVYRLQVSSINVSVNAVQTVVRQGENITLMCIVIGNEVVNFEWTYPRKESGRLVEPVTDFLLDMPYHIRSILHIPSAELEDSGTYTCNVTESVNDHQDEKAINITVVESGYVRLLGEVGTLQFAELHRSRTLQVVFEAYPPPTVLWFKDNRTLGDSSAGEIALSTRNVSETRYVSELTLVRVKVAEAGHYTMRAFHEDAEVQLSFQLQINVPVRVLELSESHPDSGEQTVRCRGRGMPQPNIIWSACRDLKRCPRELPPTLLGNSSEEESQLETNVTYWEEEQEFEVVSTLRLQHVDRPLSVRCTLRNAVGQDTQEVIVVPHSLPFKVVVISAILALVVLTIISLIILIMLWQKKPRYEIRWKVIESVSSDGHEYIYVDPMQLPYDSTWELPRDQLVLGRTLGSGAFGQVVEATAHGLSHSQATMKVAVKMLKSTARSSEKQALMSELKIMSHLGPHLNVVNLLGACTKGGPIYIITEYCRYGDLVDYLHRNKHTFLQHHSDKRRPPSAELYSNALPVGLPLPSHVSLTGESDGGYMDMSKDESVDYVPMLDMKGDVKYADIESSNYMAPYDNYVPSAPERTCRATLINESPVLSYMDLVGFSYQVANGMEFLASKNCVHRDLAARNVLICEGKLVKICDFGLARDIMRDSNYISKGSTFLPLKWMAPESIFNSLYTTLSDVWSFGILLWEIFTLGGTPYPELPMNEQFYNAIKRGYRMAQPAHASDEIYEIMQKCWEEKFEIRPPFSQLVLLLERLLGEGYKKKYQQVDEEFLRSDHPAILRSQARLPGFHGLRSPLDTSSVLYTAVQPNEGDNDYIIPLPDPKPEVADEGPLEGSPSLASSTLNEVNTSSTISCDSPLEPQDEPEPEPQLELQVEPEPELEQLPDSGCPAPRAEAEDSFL
T3 sequence (P00533 whole entry): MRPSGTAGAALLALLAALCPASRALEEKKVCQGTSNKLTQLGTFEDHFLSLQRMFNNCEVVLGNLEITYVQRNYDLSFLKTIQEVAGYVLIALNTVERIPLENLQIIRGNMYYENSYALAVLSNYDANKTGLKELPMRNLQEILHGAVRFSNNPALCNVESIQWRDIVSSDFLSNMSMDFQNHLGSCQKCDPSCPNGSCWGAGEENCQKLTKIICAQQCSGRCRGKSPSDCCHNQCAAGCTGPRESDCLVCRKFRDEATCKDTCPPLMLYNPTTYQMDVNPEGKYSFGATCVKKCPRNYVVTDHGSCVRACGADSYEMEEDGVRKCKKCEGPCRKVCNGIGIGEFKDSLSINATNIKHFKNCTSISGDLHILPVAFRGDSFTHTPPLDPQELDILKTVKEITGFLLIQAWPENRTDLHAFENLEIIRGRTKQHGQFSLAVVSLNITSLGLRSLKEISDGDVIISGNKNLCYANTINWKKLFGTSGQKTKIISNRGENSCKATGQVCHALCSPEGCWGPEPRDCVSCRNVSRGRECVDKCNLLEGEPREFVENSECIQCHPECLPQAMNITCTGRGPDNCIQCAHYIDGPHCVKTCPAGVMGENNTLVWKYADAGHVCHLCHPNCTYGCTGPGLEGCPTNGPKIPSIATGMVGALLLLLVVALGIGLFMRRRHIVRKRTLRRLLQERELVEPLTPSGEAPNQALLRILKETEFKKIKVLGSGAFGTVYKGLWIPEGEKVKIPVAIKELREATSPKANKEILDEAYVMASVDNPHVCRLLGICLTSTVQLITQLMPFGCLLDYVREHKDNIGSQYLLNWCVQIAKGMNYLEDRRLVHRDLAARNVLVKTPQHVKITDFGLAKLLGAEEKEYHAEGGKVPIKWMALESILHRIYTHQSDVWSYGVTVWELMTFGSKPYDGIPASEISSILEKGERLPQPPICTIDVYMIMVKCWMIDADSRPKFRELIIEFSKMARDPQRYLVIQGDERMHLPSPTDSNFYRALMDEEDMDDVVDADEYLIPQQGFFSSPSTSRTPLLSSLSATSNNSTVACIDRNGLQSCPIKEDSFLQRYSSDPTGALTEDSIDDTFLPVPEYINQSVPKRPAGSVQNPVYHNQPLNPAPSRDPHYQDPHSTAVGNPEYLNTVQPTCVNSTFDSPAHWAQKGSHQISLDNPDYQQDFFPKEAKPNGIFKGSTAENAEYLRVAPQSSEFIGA
T1 sequence (P35968 whole entry): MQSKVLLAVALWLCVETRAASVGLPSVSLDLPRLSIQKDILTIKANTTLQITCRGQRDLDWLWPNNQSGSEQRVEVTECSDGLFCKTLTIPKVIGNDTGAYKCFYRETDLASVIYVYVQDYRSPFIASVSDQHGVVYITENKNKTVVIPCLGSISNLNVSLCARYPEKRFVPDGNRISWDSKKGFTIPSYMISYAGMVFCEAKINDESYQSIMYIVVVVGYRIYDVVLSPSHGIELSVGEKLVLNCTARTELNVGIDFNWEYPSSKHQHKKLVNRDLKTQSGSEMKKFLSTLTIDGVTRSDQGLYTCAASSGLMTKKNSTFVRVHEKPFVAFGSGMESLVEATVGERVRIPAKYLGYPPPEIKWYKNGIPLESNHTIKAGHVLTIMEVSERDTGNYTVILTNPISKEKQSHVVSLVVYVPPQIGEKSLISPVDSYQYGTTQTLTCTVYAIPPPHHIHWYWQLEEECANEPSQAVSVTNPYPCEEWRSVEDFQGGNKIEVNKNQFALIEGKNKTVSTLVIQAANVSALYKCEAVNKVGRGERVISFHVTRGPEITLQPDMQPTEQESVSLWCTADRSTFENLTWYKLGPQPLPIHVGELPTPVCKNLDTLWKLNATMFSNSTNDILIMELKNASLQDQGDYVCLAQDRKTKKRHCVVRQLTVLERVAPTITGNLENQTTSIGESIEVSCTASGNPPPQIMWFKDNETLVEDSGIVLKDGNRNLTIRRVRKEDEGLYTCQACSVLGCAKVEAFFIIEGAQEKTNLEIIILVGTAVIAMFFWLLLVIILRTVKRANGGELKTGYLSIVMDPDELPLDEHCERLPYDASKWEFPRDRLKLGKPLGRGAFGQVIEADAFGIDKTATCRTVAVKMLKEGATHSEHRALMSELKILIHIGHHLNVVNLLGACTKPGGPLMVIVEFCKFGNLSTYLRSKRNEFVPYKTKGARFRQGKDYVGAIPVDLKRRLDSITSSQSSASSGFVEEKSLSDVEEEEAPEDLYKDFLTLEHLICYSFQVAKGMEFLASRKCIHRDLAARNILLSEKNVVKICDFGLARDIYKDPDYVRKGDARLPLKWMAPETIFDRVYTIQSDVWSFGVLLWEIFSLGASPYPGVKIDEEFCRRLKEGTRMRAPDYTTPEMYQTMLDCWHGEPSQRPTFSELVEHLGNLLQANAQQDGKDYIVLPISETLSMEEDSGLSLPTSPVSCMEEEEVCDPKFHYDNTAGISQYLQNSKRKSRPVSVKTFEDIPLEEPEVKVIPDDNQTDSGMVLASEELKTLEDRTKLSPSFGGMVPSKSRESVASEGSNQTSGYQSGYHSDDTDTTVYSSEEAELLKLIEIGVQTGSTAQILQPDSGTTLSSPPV

Row | Structure (SMILES) | IC50 (HeLa [1]) [nM] | EC50 [2] [nM] | IC50 (SK-OV-3 [3]) [nM] | IC50 (HeLa [4]) [nM] | Ratio IC50 [5] | Ratio IC50 [6] | IC50 (MDA-MB-435) [nM] | Ratio [7] | IC50 (SK-OV-3 [8]) [nM] | IC50 (A-431) [nM] | IC50 [10] [nM] | IC50 (Chorioallantoic membrane [11]) [nM] | IC50 (U-251) [nM] | IC50 [12] [nM] | IC50 [14] [nM] | also measured
1 | CSc1ccc(N(C)c2nc(Cl)nc3ccccc23)cc1 | 3.2 | 2.7 | 3.3 | 5 | 1.1 | 0.6 | 2.7 | 1 | 3.5 | – | – | – | – | – | – | –
2 | COc1ccc(N(C)c2nc(Cl)nc3ccccc23)cc1 | – | – | – | – | – | – | – | – | – | 1.2 | 97.5 | 130000 | 32.5 | 76.6 | 3.6 | inhibition (Bos taurus [9]): 99%; inhibition (Bos taurus [13]): 92%
3 | COc1cccc2cc(N(C)c3nc(C)nc4ccccc34)ccc12 | 1.7 | 2.4 | 2.9 | 2.5 | 1.2 | 0.7 | 2 | 1.2 | 3.5 | 5.3 | 16.8 | – | 4.2 | 29.4 | 10.6 | inhibition (Bos taurus [9]): 98%; inhibition (Bos taurus [13]): 88%
4 | CSc1ccc(N(C)c2nc(C)nc3ccccc23)cc1 | – | – | – | – | – | – | – | – | – | 2.9 | 14.7 | – | 4.9 | 232 | 8.7 | inhibition (Bos taurus [9]): 99%; inhibition (Bos taurus [13]): 91%
5 | COc1cccc2cc(N(C)c3nc(Cl)nc4ccccc34)ccc12 | 1.6 | 1.9 | 2.8 | 2.8 | 0.9 | 0.6 | 1.4 | 1.4 | 2.6 | – | – | – | – | – | – | –
6 | COc1ccc(N(C)c2ncnc3ccccc23)cc1 | – | 8.2 | 10.4 | 8.6 | 1.4 | 0.9 | 7.1 | 1.2 | 14.3 | – | – | – | – | – | – | –
7 | COc1ccc(N(C)c2nc(C)nc3ccccc23)cc1 [VERUBULIN] | 1.5 | 2.1 | 2.2 | 2 | 1.2 | 0.8 | 1.7 | 1.2 | 2.6 | 0.9 | 8.4 | 2800 | – | 5.6 | 2.8 | Ratio IC50 [15]: 15; Ratio IC50 [16]: 61; Ratio IC50 [17]: 2; Ratio IC50 [18]: 15; Ratio IC50 [19]: 2
8 | COc1ccc2c(c1)CCCN2c1ncnc2ccccc12 | 13.1 | 23.4 | 18.1 | 16.8 | 1.3 | 0.8 | 12.4 | 1.9 | 23.4 | 16.3 | 111 | – | 27.8 | 54 | 48.9 | –
9 | C#Cc1cccc(Nc2ncnc3cc(OCCOC)c(OCCOC)cc23)c1 [ERLOTINIB] | – | – | – | – | – | – | – | – | – | – | – | 3100 | – | – | – | –
10 | COc1ccc2c(c1)CCCN2c1nc(C)nc2ccccc12 | 1.2 | 3 | 1.5 | 1.2 | 1.5 | 1 | 1.1 | 2.7 | 2.2 | 2.5 | 9.3 | 3100 | 3.1 | 7.8 | 5 | Ratio IC50 (Chorioallantoic membrane [20]): 9.4
11 | CSc1ccc(N(C)c2ncnc3ccccc23)cc1 | 7.3 | 12.3 | 13.6 | 8.5 | 1.1 | 0.6 | 7.8 | 1.6 | 15.6 | – | – | – | – | – | – | –
12 | COc1ccc(/C=C\c2cc(OC)c(OC)c(OC)c2)cc1O [COMBRETASTATIN A4] | – | 9.8 | – | – | – | – | – | – | – | – | – | – | – | – | – | –
13 | COc1ccc2c(c1)CCCN2c1nc(Cl)nc2ccccc12 | – | 2 | 0.8 | 0.6 | – | – | 0.7 | – | 1 | 1.8 | 55.2 | 41400 | 14.8 | 80.6 | – | –
